Columns and labels:
[1] = Retention time of compound by HPLC analysis; format: physicochemical
A-375 [2] = test: Antiproliferative activity against human A375 cells at 0.01 ug/ml for 24 hrs by MTT assay; format: functional; settings: A-375, 24 h
Outline: (§1)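 HEP-3B or A-375 cells were grown in DMEM with 10% FBS, 5% HBSS, penicillin, streptomycin and amphotericin B at 37 C and 5% CO2. Cells were seeded at 2 × 10^4 per well and preincubated for 24 h. They were then exposed to ten 1:3 serial dilutions from a top concentration of 100, made from 2% DMSO stocks. MTT was added for 3 h, formazan was dissolved in DMSO, and A550 was read. Wells were run in triplicate across three independent experiments. IC50 came from dose-response curves.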

A-375 [3] = test: Antiproliferative activity against human A375 cells at 0.02 ug/ml for 24 hrs by MTT assay; format: functional; settings: A-375, 24 h; outline: as §1
A-375 [4] = test: Antiproliferative activity against human A375 cells at 0.05 ug/ml for 24 hrs by MTT assay; format: functional; settings: A-375, 24 h; outline: as §1
A-375 [5] = test: Antiproliferative activity against human A375 cells at 0.14 ug/ml for 24 hrs by MTT assay; format: functional; settings: A-375, 24 h; outline: as §1
A-375 [6] = test: Antiproliferative activity against human A375 cells at 0.41 ug/ml for 24 hrs by MTT assay; format: functional; settings: A-375, 24 h; outline: as §1
A-375 [7] = test: Antiproliferative activity against human A375 cells at 1.23 ug/ml for 24 hrs by MTT assay; format: functional; settings: A-375, 24 h; outline: as §1
A-375 [8] = test: Antiproliferative activity against human A375 cells at 3.7 ug/ml for 24 hrs by MTT assay; format: functional; settings: A-375, 24 h; outline: as §1
A-375 [9] = test: Antiproliferative activity against human A375 cells at 11.11 ug/ml for 24 hrs by MTT assay; format: functional; settings: A-375, 24 h; outline: as §1
A-375 [10] = test: Antiproliferative activity against human A375 cells at 33.33 ug/ml for 24 hrs by MTT assay; format: functional; settings: A-375, 24 h; outline: as §1
A-375 [11] = test: Antiproliferative activity against human A375 cells at 100 ug/ml for 24 hrs by MTT assay; format: functional; settings: A-375, 24 h; outline: as §1
[12] = Antiproliferative activity against human Hep3B cells at 0.01 ug/ml for 24 hrs by MTT assay; format: functional, Hep 3B2; outline: as §1
[13] = Antiproliferative activity against human Hep3B cells at 0.02 ug/ml for 24 hrs by MTT assay; format: functional, Hep 3B2; outline: as §1
[14] = Antiproliferative activity against human Hep3B cells at 0.05 ug/ml for 24 hrs by MTT assay; format: functional, Hep 3B2; outline: as §1
[15] = Antiproliferative activity against human Hep3B cells at 0.14 ug/ml for 24 hrs by MTT assay; format: functional, Hep 3B2; outline: as §1
[16] = Antiproliferative activity against human Hep3B cells at 0.41 ug/ml for 24 hrs by MTT assay; format: functional, Hep 3B2; outline: as §1
[17] = Antiproliferative activity against human Hep3B cells at 1.23 ug/ml for 24 hrs by MTT assay; format: functional, Hep 3B2; outline: as §1
[18] = Antiproliferative activity against human Hep3B cells at 3.7 ug/ml for 24 hrs by MTT assay; format: functional, Hep 3B2; outline: as §1
[19] = Antiproliferative activity against human Hep3B cells at 11.11 ug/ml for 24 hrs by MTT assay; format: functional, Hep 3B2; outline: as §1
[20] = Antiproliferative activity against human Hep3B cells at 33.33 ug/ml for 24 hrs by MTT assay; format: functional, Hep 3B2; outline: as §1
[21] = Antiproliferative activity against human Hep3B cells at 100 ug/ml for 24 hrs by MTT assay; format: functional, Hep 3B2; outline: as §1
A-375 (human melanoma) = test: Antiproliferative activity against human A375 cells for 24 hrs by MTT assay; settings: A-375, 24 h
HEP-3B (human hepatoma) = test: Antiproliferative activity against human Hep3B cells for 24 hrs by MTT assay
[22] = molecular target: Dihydroorotate dehydrogenase (quinone), mitochondrial (Homo sapiens, UniProt Q02127); test: Inhibition of recombinant human DHODH activity after 20 mins by DCIP dye based colorimetric analysis in presence of 1 mM L-dihydroorotate and 0.1 mM CqD
Dihydroorotate dehydrogenase (quinone), mitochondrial, sequence (Q02127 whole entry): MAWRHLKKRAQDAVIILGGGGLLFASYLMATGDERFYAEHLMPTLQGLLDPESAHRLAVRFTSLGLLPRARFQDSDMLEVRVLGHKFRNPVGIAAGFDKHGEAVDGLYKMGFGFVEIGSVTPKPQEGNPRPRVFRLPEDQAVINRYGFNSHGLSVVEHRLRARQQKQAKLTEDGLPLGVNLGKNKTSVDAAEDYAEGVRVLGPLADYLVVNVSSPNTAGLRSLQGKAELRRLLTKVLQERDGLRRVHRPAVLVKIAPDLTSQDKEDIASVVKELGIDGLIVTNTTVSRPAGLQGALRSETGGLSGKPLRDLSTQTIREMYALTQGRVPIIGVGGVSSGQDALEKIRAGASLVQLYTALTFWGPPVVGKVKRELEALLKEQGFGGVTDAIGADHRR

SMILES	Retention_time [1]	inhibition at 0.01 µg/mL (A-375 [2])	inhibition at 0.02 µg/mL (A-375 [3])	inhibition at 0.05 µg/mL (A-375 [4])	inhibition at 0.14 µg/mL (A-375 [5])	inhibition at 0.41 µg/mL (A-375 [6])	inhibition at 1.23 µg/mL (A-375 [7])	inhibition at 3.7 µg/mL (A-375 [8])	inhibition at 11.11 µg/mL (A-375 [9])	inhibition at 33.33 µg/mL (A-375 [10])	inhibition at 100 µg/mL (A-375 [11])	inhibition at 0.01 µg/mL [12]	inhibition at 0.02 µg/mL [13]	inhibition at 0.05 µg/mL [14]	inhibition at 0.14 µg/mL [15]	inhibition at 0.41 µg/mL [16]	inhibition at 1.23 µg/mL [17]	inhibition at 3.7 µg/mL [18]	inhibition at 11.11 µg/mL [19]	inhibition at 33.33 µg/mL [20]	other results
COc1ccc2nc(C(=O)Nc3c(F)cc(-c4cccc(F)c4)cc3F)c(C)c(O)c2c1	7.1 min	0.79%	2.13%	6.38%	11.6%	28.7%	36.2%	49.9%	57.2%	64.9%	96.8%	0.105%	0.87%	1.35%	2.68%	4.5%	13.3%	25.2%	29.3%	31.2%	inhibition at 100 µg/mL [21]: 46.2%; IC50 (A-375 (human melanoma)): 5.03 µM; IC50 (HEP-3B (human hepatoma)): 6.98 µM; IC50 [22]: 0.94 µM
Cc1c(C(=O)Nc2c(F)cc(-c3cccc(F)c3)cc2F)nc2ccc(F)cc2c1C(=O)O	7.2 min	-0.56%	-0.22%	0.37%	1.05%	3.02%	16.3%	24.5%	36.2%	41.3%	64.3%	-0.35%	-0.13%	0.05%	0.65%	1.06%	2.45%	11.2%	26.3%	34.3%	inhibition at 100 µg/mL [21]: 65.2%; IC50 (A-375 (human melanoma)): 14.7 µM; IC50 (HEP-3B (human hepatoma)): 81.9 µM; IC50 [22]: 4.58 µM
COc1ccc2nc(C(=O)Nc3ccc(-c4ccccc4)cc3)c(C)c(C(=O)O)c2c1	7.4 min	0.35%	0.68%	1.26%	3.65%	11.3%	21.3%	33.6%	47.9%	58.3%	70.2%	-0.12%	0.05%	0.65%	2.01%	5.31%	11.2%	19.4%	28.3%	33.6%	inhibition at 100 µg/mL [21]: 72.5%; IC50 (A-375 (human melanoma)): 9.43 µM; IC50 (HEP-3B (human hepatoma)): > 100 µM; IC50 [22]: 1.09 µM

— ChEMBL document CHEMBL3286357, “Design, synthesis and pharmacological evaluation of novel substituted quinoline-2-carboxamide derivatives as human dihydroorotate dehydrogenase (hDHODH) inhibitors and anticancer agents” (Eur J Med Chem, 2014)
